# Screens deposited in PubChem BioAssay by several laboratories.
# pCIP destab: compounds decreasing mouse p/CIP protein stability; 290,000 compounds, 0.01% hits; AID 1984; F442A p/CIP-EGFP cells, EGFP fluorescence, 16 h; Q05BA5; decrease of EGFP signal, % at 10 µM;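 active = EGFP signal decrease of at least 30% at 10 µM or well 3 SD below plate mean, unless failing retest; inactive = the rest, including hits failing retest or dose response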
# MsrA inhibitor: inhibits bovine methionine sulfoxide reductase A; purified bovine MsrA, absorbance read-out; AID 651718; inhibition, % at 15.5 µM; 360,000 compounds, 0.75% hits; in the data active = inhibition above about 4.5%;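 also: 0% = vehicle wells with enzyme and 100% = reference inhibitor wells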
# SKN-1 block: blocks SKN-1 activity in C. elegans | inhibition, % at 21.8 µM | 360,000 compounds, 0.49% hits | C. elegans VP596 Pgst-4::GFP/RFP ratio, acrylamide-induced, 24 h;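 active = interference check ratio from 0.5 to 1.5 plus GFP to RFP signal ratio inhibition reaching or exceeding a fixed threshold, cut at about 30% in these data, passing the limit was not always enough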
# MT1-MMP act inh: inhibitors of human MT1-MMP activation; P50281; HT1080 RFP-PRO-GFP cells, GFP/RFP ratio fluorescence, overnight; percent of plate control window, DMSO zero; GFP/RFP ratio change, % at 20 µM; 360,000 compounds, 0.061% hits;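 active = GFP/RFP ratio change of at least 30% with cell ATP level not reduced by more than half and red fluorescence within 50% of control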
#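 Test system: HT1080 cells expressing an RFP-PRO-GFP fluorescent reporter construct / Compound dosing: single-point 20 µM compound, 1% DMSO / Schedule: cells overnight before dosing, compound overnight, 37 °C, 5% CO2 / Evaluation: GFP/RFP fluorescence ratio / Control set: DMSO and RFP-L50D-GFP cell wells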
# bovine MsrA act: activators of bovine methionine sulfoxide reductase A | purified bovine MsrA, absorbance read-out | activation, % at 10.6 µM | 360,000 compounds, 0.3% hits; in the data active = activation above about 7.5%;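 also: 0% = vehicle and 100% = reference activator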
# MsrA activ conf: bovine methionine sulfoxide reductase A activation confirmed; shares compounds with bovine MsrA act; purified bovine MsrA, absorbance read-out; activation, % at 10.6 µM; 1,000 compounds, 12% hits; AID 602270; in the data active = activation above about 4%;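 also: enzyme coupled to thioredoxin and thioredoxin reductase with NADPH; 0% = vehicle wells and 100% = reference activator wells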
# * = called active by the depositor; · = no result shown. An excerpt weighted towards active compounds, which were near 1.6% of everything screened.
SMILES,pCIP destab,MsrA inhibitor,SKN-1 block,MT1-MMP act inh,bovine MsrA act,MsrA activ conf
CCOc1ccc2c(c1)C(C)=CC(C)(C)N2S(=O)(=O)c1ccc(NC(C)=O)cc1,-18,0,3,18,8.2*,-1
O=C1c2ccccc2/C(=C\c2ccc(O[C@@H]3CCCCO3)cc2)N1c1ccccc1,·,1,·,·,·,·
Cc1ccc(N2CCN(/N=C/c3ccncc3)CC2)cc1,-13,-1,9,-3,-3,·
N[C@@H](Cc1ccccc1)C(=O)N1CCC(C(=O)N[C@@H](Cc2c[nH]c3ccccc23)C(=O)O)CC1,3,0,-22,-5,-5,·
O=C1NC(Cc2ccccc2)c2nc3cc(F)ccc3c(=O)n2-c2ncccc21 (stereo not drawn),·,0,-1,1,-2,·
COC(=O)c1ccc2nc(-c3cccc(Br)c3)c(Cc3cccc(Cl)c3)n2c1,·,0,·,·,·,·
O=C(NCc1ccccc1)C1=C[C@H](c2ccc3c(c2)OCO3)C[C@H](OCc2ccc(CO)cc2)O1,·,0,28,2,0,·
O=C(O)CSc1nnc(Cn2cnc3ccccc32)n1CCc1ccccc1,4,-1,-11,-1,8.8*,-4
CCOc1cc(C2C(C(=O)O)c3cc(OCC)c(OCC)cc3C(=O)N2C)ccc1O (stereo not drawn),-8,-1,-8,3,-3,·
CN(C)S(=O)(=O)c1cccc(NC(=S)NC(=O)c2ccco2)c1,·,0,-2,2,11*,-4
Cc1cc(O)cc(=O)n1-c1ccc(Cl)c(C(F)(F)F)c1,·,-1,·,·,·,·
O=C(O)c1cc(-c2ccc(Cl)cc2)n[nH]1,-8,0,-14,3,9.2*,-2
CC(=O)Nc1ccc(C(=O)OCC(=O)c2cccc([N+](=O)[O-])c2)cc1,-4,-1,-3,-2,8.4*,-1
O=C(c1ccco1)N1CCN(c2ccc(F)cc2)CC1,1,0,4,-1,-2,·
O=C(Nc1ccccc1Br)C1CCCN1S(=O)(=O)c1cccc2nsnc12 (stereo not drawn),4,2,13,-1,15*,0
Cc1sc(NC(=O)CN2CCCC2)nc1-c1ccc2c(c1)CCN2C(=O)c1ccc(F)cc1,3,-1,7,3,12*,-3
Cc1cc(Nc2cc(Cl)cc(Cl)c2)cc(=O)n1-c1cc(Cl)cc(Cl)c1,·,0,·,·,·,·
Cc1c(OCc2nn[nH]n2)ccc2c(-c3ccccc3)cc(=O)oc12,0,2,3,6,-2,·
O=C1CN(C(=O)c2ccccc2)C(c2ccccc2)c2cc(F)ccc2N1 (stereo not drawn),-15,3,11,-8,-3,·
COC(=O)c1c(NC(=O)c2ccco2)sc2c1CCC2,-1,0,40*,-5,-1,·
COCCCNC(=O)C[C@H]1C[C@@]2(C(=O)OC)C(=C[C@H](C3CCCC3)O[C@@H]2C)N(Cc2ccccc2)C1=O,·,1,·,·,·,·
C#CCOCCOCCOCCNc1nc(N2CCN(C(=O)[C@H]([C@@H](C)CC)n3cc(CCCN=C(N)N)nn3)CC2)nc(N2CCN(C(=O)[C@H]([C@@H](C)CC)n3cc(CCC(=O)O)nn3)CC2)n1,·,0,5,0,7.9*,-1
CC(C)c1ccc(NC(=O)C2CC(=O)N(C3CCCC3)C2)cc1 (stereo not drawn),-14,0,-8,-1,-2,·
O=C(CCN1C(=O)COc2ccccc21)N1CCN(c2ccccn2)CC1,8,-1,-1,4,21*,-1
Cc1nn(C(C)C(=O)Nc2sc3c(c2C#N)CCCC3)c(C)c1[N+](=O)[O-] (stereo not drawn),-6,1,2,5,0,·
SMILES,pCIP destab,MsrA inhibitor,SKN-1 block,MT1-MMP act inh,bovine MsrA act,MsrA activ conf
CCCc1ccc(-c2cc(NC(=O)Cc3c(C)[nH]c4ccccc34)ccc2N(C)c2cccnc2)cc1,·,1,·,·,·,·
Cc1cc(Cl)ccc1OCc1n[nH]c(=S)n1C1CCCCC1,-6,0,5,2,8.6*,0
CC1(C)Cc2cccc(Oc3ccc(S(=O)(=O)N4CCCCC4)cn3)c2O1,4,1,-5,-6,7.7*,-1
O=C1CC(c2ccccc2)c2cc(O)ccc2O1 (stereo not drawn),-11,-1,-2,6,-13,·
CCCCOc1ccccc1C1NC(=O)NC(C)=C1C(=O)OCc1ccco1 (stereo not drawn),-13,1,7,-5,8.9*,0
O=C(/C=C/c1ccc2c(c1)OCO2)Nc1nc(-c2ccc(F)cc2F)cs1,-6,·,·,·,·,·
Cc1ccc(S(=O)(=O)N/N=C/c2ccccc2F)cc1[N+](=O)[O-],-5,1,1,-3,-5,·
COc1cc([N+](=O)[O-])ccc1NC(=O)NCC1CCN(Cc2ccc(Cl)cc2)CC1,2,1,10,3,22*,-2
Cc1ccccc1OC(=O)n1c(=S)oc2cc(Cl)ccc21,3,0,17,3,9.0*,0
Cc1cccc(Nc2ncnc(N)n2)c1,-17,2,2,2,13*,-1
COC(=O)c1cc2c(c3c4ccccc4n(S(=O)(=O)c4ccc(C)cc4)c13)C(=O)N(CC(C)C)C2,·,1,·,·,·,·
Cc1c(C)n(CC(O)CN2CCCCC2)c2ccccc12 (stereo not drawn),2,0,-11,4,-5,·
CC1(C)CC(=O)C=C(c2ccccc2-c2ccc3c(c2)OCO3)C1=O,·,2,·,·,·,·
CCCCC1O[C@@H](C)[C@@H]2CN3CCc4c([nH]c5ccccc45)[C@@H]3C[C@@H]2N1C (stereo partly drawn),·,1,·,·,·,·
Cc1ccc(C2=N/C(=C\c3coc4ccccc4c3=O)C(=O)O2)cc1,·,0,·,·,·,·
O=c1c2ccc(F)cc2sn1-c1ccccc1,·,1,47,16,13*,8.0*
Cc1[nH]nc2c1C(c1ccc(F)cc1)N(Cc1ccccc1)C2=O (stereo not drawn),·,0,·,·,·,·
Cc1ccc(OCC(=O)N/N=C\c2c(C)[nH]n(-c3ccccc3)c2=O)c([N+](=O)[O-])c1,11,2,7,3,11*,-1
c1ccc(-n2cnc3cc(NCc4ccco4)ccc32)cc1,6,0,8,5,9.5*,1
COc1cc2c(cc1OC)C(=O)C(Br)CC2 (stereo not drawn),·,·,9,2,14*,-3
CC(C)C1C(=O)N(Cc2cn(CC3CCCCC3)nn2)CCS(=O)(=O)N1Cc1ccc(-c2ccc(F)nc2)cc1 (stereo not drawn),·,0,18,4,8.9*,-1
COC(=O)c1cc2c(c3c4ccccc4n(S(C)(=O)=O)c13)C(=O)N(Cc1ccccc1)C2,·,0,·,·,·,·
COC(=O)C1=C(C)N(C)C(=NCc2cccc(C(F)(F)F)c2)NC1c1cccc(Cl)c1 (stereo not drawn),·,-1,·,·,·,·
c1ccc(-c2nc(NC3CC3)nc(-n3ccnc3)n2)cc1,-9,0,11,5,14*,-2
Cc1ccc(-n2cccc2/C=C2/C(=N)N3C(=NC2=O)SN=C3S(C)(=O)=O)cc1Cl,14,1,17,-18,-6,·
O=C(O)C1=NOC(CNC(=O)c2ccccc2Cl)C1 (stereo not drawn),4,-1,3,3,11*,3
Clc1nssc1=Nc1ccccc1,-2,·,-7,1,-8,·
COc1ccc(N(CC(=O)NCc2cccnc2)S(=O)(=O)c2ccccc2)c(OC)c1,·,0,0,-3,13*,-1
S=c1[nH]nc(-c2ccncc2)n1Cc1ccccc1,-9,1,4,2,8.5*,1
